Calls of active or inactive are those of the source. No cut-off for these calls is given here.
Tested on: not listed separately
Assay: Octanol-phosphate buffered saline distribution coefficient, log D of compound at pH 7.4 at 1 mg shake for 30 mins and measured after 48 hrs by HPLC analysis
Assay type: physicochemical
Conditions: not given

Compound | logD at 30 min
CCC(CC)C(=O)N(C)/N=N/c1ccc(C#N)cc1 | 3.76
CCCC(=O)N(C)/N=N/c1ccc(C#N)cc1 | 3.19
CC(C)C(=O)N(C)/N=N/c1ccc(C#N)cc1 | 2.95

Second part, the molecule after the results:

logD at 30 min | Compound
4.7 | CCCC(CCC)C(=O)N(C)/N=N/c1ccc(C(=O)OC)cc1
4.95 | CCCC(CCC)C(=O)N(C)/N=N/c1ccc(C(=O)OCC)cc1
4.98 | CCCC(CCC)C(=O)N(C)/N=N/c1ccc(C)cc1
4.81 | CCCC(CCC)C(=O)N(C)/N=N/c1ccc(Br)cc1

Tested on: not listed separately
Assay: Drug metabolism assessed as Cu2+-mediated compound decomposition by measuring aniline formation at 33 uM measured at 1 min interval for 30 mins by UV-Vis spectrophotometric analysis
Conditions: not given
Procedure, shortened: (§1)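 Decomposition monitored by UV-Vis spectroscopy in methanolic solutions containing Cu2+ or Zn2+.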

Drug metabolism | Compound
Metabolite not detected | CCCC(CCC)C(=O)N(C)/N=N/c1ccc(C(=O)OCC)cc1
Metabolite not detected | CCCC(=O)N(C)/N=N/c1ccc(C#N)cc1

Tested on: SH-SY5Y
Assay: Induction of apoptosis in human SH-SY5Y cells assessed as reduction in cell viability at 10 uM incubated for 48 hrs by annexinV-PE/7-AAD staining based flow cytometric analysis
Assay type: functional
Conditions: not given
Procedure, shortened: (§2)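 SH-SY5Y cells grown on poly-D-lysine/laminin, differentiated 7 days with 10 µM retinoic acid, then exposed 48 h. Adherent plus floating cells pooled, resuspended in PBS/1% BSA, stained annexin V-PE/7-AAD and counted by flow cytometry into viable, early apoptotic, late apoptotic/necrotic; two readings per sample; three independent experiments in duplicate.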

Compound | Activity
CCCC(CCC)C(=O)N(C)/N=N/c1ccc(C(=O)OC)cc1 | Active

Tested on: GL261
Assay: Cytotoxicity against mouse GL261 cells assessed as reduction in cell viability at 0.1 to 100 uM incubated for 48 hrs by MTS assay
Assay type: functional, cell-based
Conditions: not given

Compound | Activity
CCC(CC)C(=O)N(C)/N=N/c1ccc(C#N)cc1 | inactive
CCCC(=O)N(C)/N=N/c1ccc(C#N)cc1 | inactive
CC(C)C(=O)N(C)/N=N/c1ccc(C#N)cc1 | inactive

Tested on: GL261
Assay: Induction of apoptosis in mouse GL261 cells assessed as increase in early apoptotic cells at 10 uM incubated for 48 hrs by annexinV-PE/7-AAD staining based flow cytometric analysis
Assay type: functional, cell-based
Conditions: not given
Procedure, shortened: (§3)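 GL261 cells exposed 48 h; trypsinized adherent cells combined with medium cells, pelleted, resuspended in PBS/1% BSA, stained with annexin V-PE/7-AAD; flow cytometry gating viable (both negative), early apoptotic (annexin+/7-AAD−), late apoptotic/dead (both positive); two readings per sample; three independent experiments in duplicate.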

Compound | Activity
CCCC(CCC)C(=O)N(C)/N=N/c1ccc(C(=O)OC)cc1 | Active

Tested on: SH-SY5Y
Assay: Induction of apoptosis in human SH-SY5Y cells assessed as increase in early apoptotic cells at 10 uM incubated for 48 hrs by annexinV-PE/7-AAD staining based flow cytometric analysis
Assay type: functional, cell-based
Conditions: not given
Procedure, shortened: as §2

Compound | Activity
CCCC(CCC)C(=O)N(C)/N=N/c1ccc(C(=O)OC)cc1 | Active

Target: T1, Histone deacetylase (Homo sapiens) (UniProt Q13547+O15379+Q9UBN7+Q92769+Q9UQL6+Q8WUI4+Q9BY41+Q96DB2+P56524+Q9UKV0+Q969S8)
Assay: Inhibition of HDAC in human HeLa nuclear extract assessed as enzyme residual activity at 25 uM using Boc-Lys(acetyl)-AMC as substrate and measured after 15 mins by fluorescence assay relative to control
Assay type: cell-free
Conditions: not given
Procedure, shortened: (§4)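 Fluorometric HDAC activity kit with HeLa nuclear extract as enzyme source; compounds from 20 mM DMSO stock, tested in duplicate. Deacetylated substrate treated with lysine developer; fluorescence read after 15 min at ex 360/em 460 nm.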

Compound | Activity [%]
CCC(CC)C(=O)N(C)/N=N/c1ccc(C#N)cc1 | 97.2
CCCC(=O)N(C)/N=N/c1ccc(C#N)cc1 | 72.5
CC(C)C(=O)N(C)/N=N/c1ccc(C#N)cc1 | 92.7

More lines, now with the values ahead:

Activity [%] | Compound
97.3 | CCCC(CCC)C(=O)N(C)/N=N/c1ccc(C(=O)OC)cc1
79.8 | CCCC(CCC)C(=O)N(C)/N=N/c1ccc(C(=O)OCC)cc1
93.5 | CCCC(CCC)C(=O)N(C)/N=N/c1ccc(C)cc1
95.6 | CCCC(CCC)C(=O)N(C)/N=N/c1ccc(Br)cc1

Tested on: GL261
Assay: Induction of morphological changes in mouse GL261 cells assessed as decrease in cell aspect ratio at 10 uM incubated for 48 hrs by Hoechst 33258 staining based fluorescence microscopic analysis
Assay type: functional
Conditions: not given
Procedure, shortened: (§5)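 After 48 h exposure, GL261 cells on coverslips fixed in 4% paraformaldehyde, permeabilized (0.1% Triton X-100), blocked 30 min, stained with Alexa Fluor-594 phalloidin and Hoechst 33258; ten random fields at 630×; circularity (4π·area/perimeter²) and aspect ratio traced manually on ≥120 cells per condition; three independent experiments.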

Compound | Activity
CCCC(CCC)C(=O)N(C)/N=N/c1ccc(C(=O)OC)cc1 | Active

Tested on: not listed separately
Assay: Drug metabolism assessed as Zn2+-mediated compound decomposition by measuring aniline formation 33 uM measured at 1 min interval for 30 mins by UV-Vis spectrophotometric analysis
Conditions: not given
Procedure, shortened: as §1

Drug metabolism | Compound
Metabolite not detected | CCCC(CCC)C(=O)N(C)/N=N/c1ccc(C(=O)OCC)cc1
Metabolite not detected | CCCC(=O)N(C)/N=N/c1ccc(C#N)cc1

Tested on: not listed separately
Assay: Stability in 80% human plasma assessed as half life by HPLC analysis
Assay type: ADME, cell-free
Conditions: not given
Procedure, shortened: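 Plasma pooled from 13 donors (heparin), stored at −18 °C, thawed slowly, diluted to 80% v/v with 10 mM PBS pH 7.4 at 37 °C; compound added from 10 mM acetonitrile stock; aliquots taken over time, centrifuged 12000 rpm 10 min, supernatant analyzed by HPLC for half-life; duplicate or triplicate runs.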

Compound | half-life [h]
CCC(CC)C(=O)N(C)/N=N/c1ccc(C#N)cc1 | > 40
CCCC(=O)N(C)/N=N/c1ccc(C#N)cc1 | 15.2
CC(C)C(=O)N(C)/N=N/c1ccc(C#N)cc1 | 13.9

Continued, values first:

half-life [h] | Compound
> 40 | CCCC(CCC)C(=O)N(C)/N=N/c1ccc(C(=O)OC)cc1
> 40 | CCCC(CCC)C(=O)N(C)/N=N/c1ccc(C(=O)OCC)cc1
> 40 | CCCC(CCC)C(=O)N(C)/N=N/c1ccc(C)cc1
> 40 | CCCC(CCC)C(=O)N(C)/N=N/c1ccc(Br)cc1

Tested on: SH-SY5Y
Assay: Induction of apoptosis in human SH-SY5Y cells assessed as increase in late necrotic cells at 10 uM incubated for 48 hrs by annexinV-PE/7-AAD staining based flow cytometric analysis
Assay type: functional, cell-based
Conditions: not given
Procedure, shortened: as §2

Compound | Activity
CCCC(CCC)C(=O)N(C)/N=N/c1ccc(C(=O)OC)cc1 | Active

Tested on: GL261
Assay: Induction of morphological changes in mouse GL261 cells assessed as increase in cell circularity at 10 uM incubated for 48 hrs by Hoechst 33258 staining based fluorescence microscopic analysis
Assay type: functional
Conditions: not given
Procedure, shortened: as §5

Compound | Activity
CCCC(CCC)C(=O)N(C)/N=N/c1ccc(C(=O)OC)cc1 | Active

Tested on: GL261
Assay: Induction of apoptosis in mouse GL261 cells assessed as reduction in cell viability at 10 uM incubated for 48 hrs by annexinV-PE/7-AAD staining based flow cytometric analysis
Assay type: functional
Conditions: not given
Procedure, shortened: as §3

Compound | Activity
CCCC(CCC)C(=O)N(C)/N=N/c1ccc(C(=O)OC)cc1 | Active

Target: T1, Histone deacetylase (Homo sapiens)
Assay: Inhibition of HDAC in human HeLa nuclear extract assessed as enzyme residual activity at 6.25 uM using Boc-Lys(acetyl)-AMC as substrate and measured after 15 mins by fluorescence assay relative to control
Assay type: cell-free
Conditions: not given
Procedure, shortened: as §4

Compound | Activity [%]
CCC(CC)C(=O)N(C)/N=N/c1ccc(C#N)cc1 | 97.7
CCCC(=O)N(C)/N=N/c1ccc(C#N)cc1 | 97.1
CC(C)C(=O)N(C)/N=N/c1ccc(C#N)cc1 | 95.9

Other lines, results leading:

Activity [%] | Compound
92.9 | CCCC(CCC)C(=O)N(C)/N=N/c1ccc(C(=O)OC)cc1
88.3 | CCCC(CCC)C(=O)N(C)/N=N/c1ccc(C(=O)OCC)cc1
94.5 | CCCC(CCC)C(=O)N(C)/N=N/c1ccc(C)cc1
98.9 | CCCC(CCC)C(=O)N(C)/N=N/c1ccc(Br)cc1

Tested on: GL261
Assay: Antiinvasive activity in mouse GL261 cells assessed as reduction in cell migration at 10 uM preincubated for 48 hrs and measured after 6 hrs by giemsa staining based Boyden chamber assay
Assay type: functional
Conditions: not given

Compound | Activity
CCCC(CCC)C(=O)N(C)/N=N/c1ccc(C(=O)OC)cc1 | Active

Tested on: GL261
Assay: Cytotoxicity against mouse GL261 cells assessed as reduction in cell viability incubated for 48 hrs by MTS assay
Assay type: functional, cell-based
Conditions: GL261, 48 h

Compound | IC50 [µM]
CCCC(CCC)C(=O)N(C)/N=N/c1ccc(C(=O)OC)cc1 | 6.7
CCCC(CCC)C(=O)N(C)/N=N/c1ccc(C(=O)OCC)cc1 | > 100
CCC(CC)C(=O)N(C)/N=N/c1ccc(C#N)cc1 | > 100
CCCC(=O)N(C)/N=N/c1ccc(C#N)cc1 | > 100
CCCC(CCC)C(=O)N(C)/N=N/c1ccc(C)cc1 | > 100
CC(C)C(=O)N(C)/N=N/c1ccc(C#N)cc1 | > 100
CCCC(CCC)C(=O)N(C)/N=N/c1ccc(Br)cc1 | 80.6

Tested on: not listed separately
Assay: Stability of the compound in PBS buffer at pH 7.4 assessed as half life by HPLC analysis
Assay type: physicochemical
Conditions: not given

Compound | half-life [h]
CCC(CC)C(=O)N(C)/N=N/c1ccc(C#N)cc1 | > 40
CCCC(=O)N(C)/N=N/c1ccc(C#N)cc1 | > 40
CC(C)C(=O)N(C)/N=N/c1ccc(C#N)cc1 | > 40

Next, values leading:

half-life [h] | Compound
31.4 | CCCC(CCC)C(=O)N(C)/N=N/c1ccc(C(=O)OC)cc1
34.1 | CCCC(CCC)C(=O)N(C)/N=N/c1ccc(C(=O)OCC)cc1
31.3 | CCCC(CCC)C(=O)N(C)/N=N/c1ccc(C)cc1
30.4 | CCCC(CCC)C(=O)N(C)/N=N/c1ccc(Br)cc1

Target: T1, Histone deacetylase (Homo sapiens)
Assay: Inhibition of HDAC in human HeLa nuclear extract assessed as enzyme residual activity at 100 uM using Boc-Lys(acetyl)-AMC as substrate and measured after 15 mins by fluorescence assay relative to control
Assay type: cell-free
Conditions: not given
Procedure, shortened: as §4

Compound | Activity [%]
CCC(CC)C(=O)N(C)/N=N/c1ccc(C#N)cc1 | 95.1
CCCC(=O)N(C)/N=N/c1ccc(C#N)cc1 | 54.9
CC(C)C(=O)N(C)/N=N/c1ccc(C#N)cc1 | 77.6

Other lines, results leading:

Activity [%] | Compound
92.7 | CCCC(CCC)C(=O)N(C)/N=N/c1ccc(C(=O)OC)cc1
55.3 | CCCC(CCC)C(=O)N(C)/N=N/c1ccc(C(=O)OCC)cc1
89 | CCCC(CCC)C(=O)N(C)/N=N/c1ccc(C)cc1
82.5 | CCCC(CCC)C(=O)N(C)/N=N/c1ccc(Br)cc1
